In ChEMBL document CHEMBL4680377, “Discovery of a Novel Series of Pyridone-Based EP3 Antagonists for the Treatment of Type 2 Diabetes” (ACS Med Chem Lett, 2021):
≈ marks a conversion by molar mass, not a printed value.

How the values were obtained:
[1] = biological target: T1, Prostaglandin E2 receptor EP3 subtype (Homo sapiens, UniProt P43115); experiment: Antagonist activity at human EP3 expressed in CHO cells assessed as suppression of sulprostone-induced inhibition of forskolin induced cAMP production measured after 30 mins by HTR-FRET assay; type: functional, cell-based
T1 sequence (P43115 whole entry): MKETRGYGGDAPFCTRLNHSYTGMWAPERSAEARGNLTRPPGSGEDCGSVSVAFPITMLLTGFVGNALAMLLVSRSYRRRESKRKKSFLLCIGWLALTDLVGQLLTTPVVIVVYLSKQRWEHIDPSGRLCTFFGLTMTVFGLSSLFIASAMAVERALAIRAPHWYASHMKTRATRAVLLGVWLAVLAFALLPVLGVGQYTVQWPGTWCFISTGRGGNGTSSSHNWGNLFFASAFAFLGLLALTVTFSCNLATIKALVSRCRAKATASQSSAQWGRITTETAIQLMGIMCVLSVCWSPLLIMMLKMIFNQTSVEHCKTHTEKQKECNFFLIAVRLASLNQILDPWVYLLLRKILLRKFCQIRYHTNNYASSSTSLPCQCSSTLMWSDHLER

[2] = biological target: T1, Prostaglandin E2 receptor EP3 subtype; experiment: Displacement of [3H]-PGE2 from human EP3 expressed in Chem-1 cell membranes incubated for 2 hrs by TopCount scintillation plate reader analysis; set-up: species or system Membrane
[3] = Metabolic stability in human liver microsomes assessed as intrinsic clearance half life; type: ADME, Microsome
[4] = Metabolic stability in rat liver microsomes assessed as intrinsic clearance half life; type: ADME, Microsome
[5] = Kinetic solubility of compound in PBS buffer; type: physicochemical; details: read-out: Kinetic_solubility
[6] = Kinetic solubility of compound at pH 2; type: physicochemical; details: buffer, read-out: Kinetic_solubility
[7] = Apparent permeability across apical to basolateral side in dog MDCK cells; type: ADME, cell-based, Canis lupus familiaris
[8] = Cmax in Sprague-Dawley rat at 10 mg/kg, po measured up to 24 hrs by LC-MS/MS analysis; type: ADME, organism-based; set-up: route oral, dose 10 mg/kg, time <=24; details: in vivo
Method in brief: (§1)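 Sprague-Dawley rats, n = 3 per route, sampled over 24 h. Full PK: iv 2 mg/kg in 20% HPbCD with po 10 mg/kg given either in 0.5% HPMC or in 20% HPbCD, depending on study. Fast PK: po only, 10 mg/kg in 0.5% HPMC.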

[9] = AUClast in Sprague-Dawley rat at 10 mg/kg, po measured up to 24 hrs by LC-MS/MS analysis; type: ADME, organism-based; set-up: route oral, dose 10 mg/kg, time <=24; details: in vivo; method in brief: as §1

SMILES	IC50 [1]	Ki [2]	half-life [3]	half-life [4]	solubility kinetic [5]	solubility kinetic [6]	Papp A→B [7]	Cmax [8]	AUC(0-t) at 24 h [9]
CC(C)C1(c2ccc(-c3ccc4ccccc4c3)[nH]c2=O)OC(O)=NC1=O (stereo unspecified)	68 nM	–	–	–	–	–	–	–	–
CC(C)/C(=C1\C(=O)NC(=O)N1C)c1ccc(-c2ccc3cccc(F)c3c2)[nH]c1=O	350 nM	85 nM	> 3 h	> 3 h	22.5 µM (≈ 9.12 µg/mL)	11.1 µM (≈ 4.5 µg/mL)	6.85 ×10⁻⁶ cm/s	–	–
CCn1ncc2cc(C)c(-c3ccc(C(/C=C4\OC(=O)NC4=O)(CC)CC)c(=O)[nH]3)cc21	> 20000 nM	5700 nM	–	–	–	–	–	–	–
CC(C)C(CC1C(=O)NC(=O)N1C)c1ccc(-c2ccc3cccc(F)c3c2)[nH]c1=O (stereo unspecified)	–	–	0.153 h	< 0.0667 h	33.6 µM (≈ 14.2 µg/mL)	26.6 µM (≈ 11.2 µg/mL)	17.6 ×10⁻⁶ cm/s	–	–
CCC(/C=C1\OC(=O)NC1=O)(CC)c1ccc(-c2ccc3cccc(C(C)C)c3c2)[nH]c1=O	–	120 nM	0.758 h	1.88 h	–	–	–	–	–
CCn1nc(C)c2ccc(-c3ccc(C(/C=C4\OC(=O)NC4=O)(CC)CC)c(=O)[nH]3)cc21	18000 nM	270 nM	–	–	–	–	–	–	–
CCC(/C=C1\OC(=O)NC1=O)(CC)c1ccc(-c2ccc3c(c2)OC(C)(C)CC3)[nH]c1=O	> 20000 nM	2600 nM	–	–	–	–	–	–	–
CC(C)C(c1ccc(-c2ccc3cccc(F)c3c2)[nH]c1=O)C1C(=O)NC(=O)N1C (stereo unspecified)	–	–	0.375 h	0.263 h	17.9 µM (≈ 7.29 µg/mL)	13.6 µM (≈ 5.54 µg/mL)	–	–	–
CCN1CCOc2ccc(-c3ccc(C(/C=C4\OC(=O)NC4=O)(CC)CC)c(=O)[nH]3)cc21	–	–	0.972 h	1.51 h	24.1 µM (≈ 10.5 µg/mL)	21 µM (≈ 9.19 µg/mL)	–	–	–
CCC(/C=C1\OC(=O)NC1=O)(CC)c1ccc(-c2ccc3c(F)cc(F)cc3c2)[nH]c1=O	–	290 nM	–	–	–	–	–	–	–
CCn1ncc2cc(F)c(-c3ccc(C(/C=C4\OC(=O)NC4=O)(CC)CC)c(=O)[nH]3)cc21	–	120 nM	–	–	–	–	–	–	–
CC(C)/C(=C1/SC(=O)NC1=O)c1ccc(-c2ccc3cccc(F)c3c2)[nH]c1=O	–	–	> 3 h	> 3 h	23.3 µM (≈ 9.52 µg/mL)	9.2 µM (≈ 3.76 µg/mL)	22.9 ×10⁻⁶ cm/s	–	–
CCC(/C=C1\OC(=O)NC1=O)(CC)c1ccc(-c2ccc3cc(F)cc(F)c3c2)[nH]c1=O	45 nM	28 nM	> 3 h	> 3 h	–	–	–	–	–
CCC(/C=C1\OC(=O)NC1=O)(CC)c1ccc(-c2ccc3cccc(C(F)(F)F)c3c2)[nH]c1=O	–	–	0.353 h	1.09 h	–	–	–	–	–
CCc1cccc2ccc(-c3ccc(C(/C=C4\OC(=O)NC4=O)(CC)CC)c(=O)[nH]3)cc12	–	–	0.178 h	1.77 h	–	–	–	–	–
CCn1cc2c(F)c(-c3ccc(C(/C=C4\OC(=O)NC4=O)(CC)CC)c(=O)[nH]3)ccc2n1	> 20000 nM	> 10000 nM	–	–	–	–	–	–	–
CCn1ncc2c(F)c(-c3ccc(C(/C=C4\OC(=O)NC4=O)(CC)CC)c(=O)[nH]3)ccc21	> 20000 nM	1300 nM	–	–	–	–	–	–	–
O=C1NC(=O)/C(=C/C2(c3ccc(-c4ccc5cccc(F)c5c4)[nH]c3=O)CCCC2)O1	–	–	> 3 h	> 3 h	24.5 µM (≈ 10.3 µg/mL)	2.55 µM (≈ 1.07 µg/mL)	–	–	–
CC(C)C(CC1NC(=O)NC1=O)c1ccc(-c2ccc3cccc(F)c3c2)[nH]c1=O (stereo unspecified)	–	–	1.59 h	0.35 h	12.3 µM (≈ 5.01 µg/mL)	13 µM (≈ 5.3 µg/mL)	17.1 ×10⁻⁶ cm/s	–	–

Continued, values first:

IC50 [1]	Ki [2]	half-life [3]	half-life [4]	solubility kinetic [5]	solubility kinetic [6]	Papp A→B [7]	Cmax [8]	AUC(0-t) at 24 h [9]	SMILES
–	–	> 3 h	1.08 h	34.8 µM (≈ 14.6 µg/mL)	8.3 µM (≈ 3.48 µg/mL)	14.1 ×10⁻⁶ cm/s	–	–	CC(C)C(/C=C1/C(=O)NC(=O)N1C)c1ccc(-c2ccc3cccc(F)c3c2)[nH]c1=O (stereo unspecified)
–	–	> 3 h	> 3 h	35.7 µM (≈ 15 µg/mL)	39.4 µM (≈ 16.6 µg/mL)	–	–	–	Cc1cc(C(/C=C2\OC(=O)NC2=O)C(C)C)c(=O)[nH]c1-c1ccc2cccc(F)c2c1 (stereo unspecified)
–	–	1.98 h	> 3 h	30.8 µM (≈ 12.5 µg/mL)	3.85 µM (≈ 1.56 µg/mL)	–	–	–	O=C1NC(=O)/C(=C/C(c2ccc(-c3ccc4cccc(F)c4c3)[nH]c2=O)C2CC2)O1 (stereo unspecified)
–	–	1.87 h	0.76 h	20.1 µM (≈ 8.25 µg/mL)	11.3 µM (≈ 4.64 µg/mL)	26.3 ×10⁻⁶ cm/s	–	–	CC(C)C(c1ccc(-c2ccc3cccc(F)c3c2)[nH]c1=O)C1SC(=O)NC1=O (stereo unspecified)
55 nM	28 nM	2.48 h	> 3 h	33.4 µM (≈ 13 µg/mL)	27.4 µM (≈ 10.7 µg/mL)	–	–	–	O=C1NC(=O)/C(=C/C2(c3ccc(-c4ccc5cccc(F)c5c4)[nH]c3=O)CC2)O1
–	–	1.09 h	2.39 h	–	–	–	–	–	O=C1NC(=O)/C(=C/C(c2ccc(-c3ccc4cccc(F)c4c3)[nH]c2=O)C2CCCCC2)O1 (stereo unspecified)
–	–	1.3 h	2.96 h	9.1 µM (≈ 4.14 µg/mL)	0.9 µM (≈ 0.409 µg/mL)	–	–	–	O=C1NC(=O)/C(=C/C(Cc2ccccc2)c2ccc(-c3ccc4cccc(F)c4c3)[nH]c2=O)O1 (stereo unspecified)
–	–	> 3 h	> 3 h	26.4 µM (≈ 10.7 µg/mL)	4.62 µM (≈ 1.88 µg/mL)	–	–	–	CC(C)[C@@H](/C=C1\OC(=O)NC1=O)c1ccc(-c2ccc3cccc(F)c3c2)[nH]c1=O
–	–	> 3 h	> 3 h	21.5 µM (≈ 9.48 µg/mL)	3.2 µM (≈ 1.41 µg/mL)	–	–	–	CC(C)C(/C=C1\OC(=O)NC1=O)c1cc(Cl)c(-c2ccc3cccc(F)c3c2)[nH]c1=O (stereo unspecified)
–	–	> 3 h	> 3 h	33.7 µM (≈ 14.6 µg/mL)	3.68 µM (≈ 1.6 µg/mL)	–	–	–	CCC(CC)C(/C=C1\OC(=O)NC1=O)c1ccc(-c2ccc3cccc(F)c3c2)[nH]c1=O (stereo unspecified)
–	–	0.948 h	> 3 h	32.6 µM (≈ 13.7 µg/mL)	13.5 µM (≈ 5.68 µg/mL)	–	58.1 µg/mL	327 µg·h/mL	CCC(/C=C1\OC(=O)NC1=O)(CC)c1ccc(-c2ccc3cccc(F)c3c2)[nH]c1=O
–	–	> 3 h	> 3 h	25.4 µM (≈ 10.3 µg/mL)	10.8 µM (≈ 4.39 µg/mL)	–	–	–	CC(C)[C@H](/C=C1\OC(=O)NC1=O)c1ccc(-c2ccc3cccc(F)c3c2)[nH]c1=O
–	–	> 3 h	> 3 h	–	–	–	–	–	CC(C)/C(=C1\NC(=O)OC1=O)c1ccc(-c2ccc3cccc(F)c3c2)[nH]c1=O
1300 nM	140 nM	> 3 h	> 3 h	–	–	–	–	–	CC(C)/C(=C1/OC(=O)NC1=O)c1ccc(-c2ccc3cccc(F)c3c2)[nH]c1=O
–	–	2.1 h	> 3 h	32.8 µM (≈ 14.4 µg/mL)	15.4 µM (≈ 6.78 µg/mL)	–	–	–	O=C1NC(=O)/C(=C/C(c2ccccc2)c2ccc(-c3ccc4cccc(F)c4c3)[nH]c2=O)O1 (stereo unspecified)
–	–	> 3 h	2.62 h	25.6 µM (≈ 10.8 µg/mL)	4.8 µM (≈ 2.03 µg/mL)	15.4 ×10⁻⁶ cm/s	–	–	CC(C)C(/C=C1\SC(=O)NC1=O)c1ccc(-c2ccc3cccc(F)c3c2)[nH]c1=O (stereo unspecified)
–	–	> 3 h	1.46 h	10.7 µM (≈ 4.34 µg/mL)	7.5 µM (≈ 3.04 µg/mL)	12.3 ×10⁻⁶ cm/s	–	–	CC(C)C(/C=C1\NC(=O)NC1=O)c1ccc(-c2ccc3cccc(F)c3c2)[nH]c1=O (stereo unspecified)
–	–	1.89 h	> 3 h	36.1 µM (≈ 14.2 µg/mL)	1.66 µM (≈ 0.651 µg/mL)	–	–	–	CC(C)(/C=C1\OC(=O)NC1=O)c1ccc(-c2ccc3cccc(F)c3c2)[nH]c1=O
–	–	1.21 h	> 3 h	–	–	–	–	–	O=C1NC(=O)/C(=C/C(c2ccc(-c3ccc4cccc(F)c4c3)[nH]c2=O)C2CCCC2)O1 (stereo unspecified)
–	–	0.578 h	0.145 h	10.6 µM (≈ 4.17 µg/mL)	5.8 µM (≈ 2.28 µg/mL)	–	–	–	CC(C)C(c1ccc(-c2ccc3cccc(F)c3c2)[nH]c1=O)C1NC(=O)NC1=O (stereo unspecified)
15 nM	6 nM	1.68 h	0.95 h	35.4 µM (≈ 14.5 µg/mL)	24.4 µM (≈ 9.97 µg/mL)	10.3 ×10⁻⁶ cm/s	–	–	CC(C)[C@H](C[C@H]1OC(=O)NC1=O)c1ccc(-c2ccc3cccc(F)c3c2)[nH]c1=O (relative stereo)
610 nM	85 nM	> 3 h	1.27 h	27.4 µM (≈ 10.8 µg/mL)	6.9 µM (≈ 2.72 µg/mL)	3.15 ×10⁻⁶ cm/s	–	–	CC(C)[C@@H](c1ccc(-c2ccc3cccc(F)c3c2)[nH]c1=O)[C@@H]1OC(=O)NC1=O (relative stereo)
–	–	0.67 h	0.143 h	31.2 µM (≈ 13.2 µg/mL)	4.9 µM (≈ 2.08 µg/mL)	17.6 ×10⁻⁶ cm/s	–	–	CC(C)[C@H](C[C@H]1SC(=O)NC1=O)c1ccc(-c2ccc3cccc(F)c3c2)[nH]c1=O (relative stereo)
92 nM	27 nM	> 3 h	1.93 h	31.6 µM (≈ 12.5 µg/mL)	5.4 µM (≈ 2.13 µg/mL)	9.14 ×10⁻⁶ cm/s	–	–	CC(C)[C@@H](c1ccc(-c2ccc3cccc(F)c3c2)[nH]c1=O)[C@H]1OC(=O)NC1=O (relative stereo)
–	–	1.24 h	0.77 h	23.9 µM (≈ 10.1 µg/mL)	12.2 µM (≈ 5.18 µg/mL)	25.5 ×10⁻⁶ cm/s	–	–	CC(C)[C@@H](C[C@H]1SC(=O)NC1=O)c1ccc(-c2ccc3cccc(F)c3c2)[nH]c1=O (relative stereo)
